Activity calls are given as the source filed them. Unless noted, the rule behind the calls is not given here.

As a reminder, the Vd/F is the apparent distribution volume after extravascular dosing. The half-life is how long it takes for the measured level to halve. As usually defined, the AUC(0-t) is the area under the concentration-time curve up to a stated or last time point. As usually defined, the Tmax is the time at which the peak concentration occurs. The term Cmax denotes the highest concentration seen after dosing. One may read the clearance as the volume of plasma or blood freed of the substance per unit of time.

For data set [1], the target named is T1, Neuronal acetylcholine receptor subunit alpha-7 (Homo sapiens, UniProt P36544). In words: Agonist activity at human alpha7 nAChR expressed in Xenopus laevis oocytes assessed as induction of channel current at -90 mV holding potential by two-electrode voltage clamp method. It counts as cell-based. A general note: In two-electrode clamp one electrode senses voltage and the other passes current.

Data set [2] relates to Mus musculus. In words: Anti-schizophrenic activity in ip dosed C57BL/6J mouse assessed as protection against MK-801-induced auditory gating deficit by measuring reduction in prepulse inhibition impairment at 8 to 16 dB prepulse intensity. It counts as functional, organism-based.
Data set [3] deals with T1, Neuronal acetylcholine receptor subunit alpha-7. As to the kind of experiment: Positive allosteric modulation of human alpha7 nAChR expressed in Xenopus laevis oocytes assessed as increase in acetylcholine-induced channel current at 10 uM at -90 mV holding potential preincubated for 2 mins followed by acetylcholine addition in presence of alpha7 nAChR antagonist MLA by two-electrode voltage clamp method relative to control. It counts as cell-based.

Data set [4] is described as follows: Apparent volume of distribution in rat at 3 mg/kg, iv by LC-MS/MS analysis. It counts as ADME, organism-based. Conditions: in vivo. The method, boiled down: (§1)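 Rat plasma stored at -20 °C, spiked with internal standard, protein-precipitated with methanol, centrifuged and filtered before LC-MS/MS. C18 column at 40 °C, acetonitrile/0.1% formic acid (80:20) isocratic at 0.5 mL/min. Positive ESI with MRM m/z 400.0->129.9. Parameters taken per rat by non-compartmental analysis, n = 3.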

The nature of data set [5]: Drug uptake in C57BL/6J mouse brain at 1 mg/kg, ip after 2 hrs by LC-MS/MS analysis. It counts as ADME, organism-based. Conditions: read-out: Drug uptake. The method, boiled down:
(§2)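 C57BL/6J mice given 1 mg/kg i.p. from a 0.4 mg/mL solution in 10% DMSO/50% PEG400/40% SBECD. Plasma and brain taken at 0.5, 2 and 8 h. Samples mixed with internal standard in methanol/acetonitrile (1:1), centrifuged and diluted 10x in methanol:water with 0.1% FA, then measured by HPLC-MS-MS. n = 3; ratio is brain over plasma concentration.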

Data set [6] in a line: Apparent volume of distribution during terminal phase in rat at 60 mg/kg, po by LC-MS/MS analysis. It counts as ADME, organism-based. Conditions: in vivo. The method, boiled down: as §1
The nature of data set [7]: Ratio of drug level in C57BL/6J mouse brain to plasma at 1 mg/kg, ip after 0.5 hrs by LC-MS/MS analysis. It counts as ADME, organism-based. Conditions: read-out: BPR. The method, boiled down:
as §2

Data set [8] deals with GABA-A receptor; anion channel (Homo sapiens) (UniProt P14867+P47870+P18507+P28472+P48169+Q99928+Q9UN88+P34903+O00591+O14764+Q8N1C3+P18505+P78334+P47869+P31644+Q16445). As to the kind of experiment: Positive allosteric modulation of human GABA-A receptor expressed in Xenopus laevis oocytes assessed as increase in GABA-induced channel current 10 uM by two-electrode voltage clamp method. It counts as cell-based.

Data set [9] is described as follows: Half life in rat at 3 mg/kg, iv by LC-MS/MS analysis. It counts as ADME, organism-based. Conditions: in vivo. The method, boiled down: as §1
In data set [10] the target is T2, 5-hydroxytryptamine receptor 3A (Homo sapiens) (UniProt P46098).
T2 sequence (whole entry): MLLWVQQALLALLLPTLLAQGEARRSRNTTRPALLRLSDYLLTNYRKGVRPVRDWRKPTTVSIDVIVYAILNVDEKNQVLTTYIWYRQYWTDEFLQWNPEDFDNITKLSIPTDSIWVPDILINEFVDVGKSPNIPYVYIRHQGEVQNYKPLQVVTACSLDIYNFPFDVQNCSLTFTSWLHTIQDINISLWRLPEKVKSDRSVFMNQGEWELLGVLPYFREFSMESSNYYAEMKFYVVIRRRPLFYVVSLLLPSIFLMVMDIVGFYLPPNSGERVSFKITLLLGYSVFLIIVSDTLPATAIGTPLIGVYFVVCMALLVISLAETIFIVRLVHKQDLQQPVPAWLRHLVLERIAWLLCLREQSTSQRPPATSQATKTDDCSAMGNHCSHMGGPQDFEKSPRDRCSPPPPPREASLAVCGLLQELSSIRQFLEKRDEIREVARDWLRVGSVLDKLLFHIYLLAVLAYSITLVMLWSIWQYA
In words: Positive allosteric modulation of human 5-HT3A receptor expressed in Xenopus laevis oocytes assessed as increase in 5-HT-induced channel current at 10 uM at -90 mV holding potential by two-electrode voltage clamp method. It counts as cell-based.

A short description of data set [11]: AUClast in rat at 3 mg/kg, iv by LC-MS/MS analysis. It counts as ADME, organism-based. Conditions: in vivo. Also noted: dose 3 mg/kg, time 0 - last, route intravenous. Put shortly: as §1
Data set [12] can be described thus: Drug uptake in C57BL/6J mouse brain at 1 mg/kg, ip after 8 hrs by LC-MS/MS analysis. It counts as ADME, organism-based. Conditions: read-out: Drug uptake. The method, boiled down: as §2
A short description of data set [13]: Tmax in rat at 60 mg/kg, po by LC-MS/MS analysis. Conditions: in vivo. It counts as ADME, organism-based. The method, boiled down: as §1
A short description of data set [14]: Plasma concentration in C57BL/6J mouse at 1 mg/kg, ip after 2 hrs by LC-MS/MS analysis. It counts as ADME, organism-based. The method, boiled down: as §2
In data set [15] the test system is Mus musculus. In words: Anti-schizophrenic activity in C57BL/6J mouse assessed as protection against MK-801-induced auditory gating deficit by measuring prepulse inhibition impairment at 1 mg/kg, ip at 8 to 16 dB prepulse intensity pretreated for 30 mins starting from 30 mins post alpha7 nAChR antagonist MLA treatment followed by MK-801 treatment and measured after 30 mins (reference value: 8.7%). It counts as functional. Also on record: scale not given: the % may be the effect or the level left. Put shortly:
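Mice given MLA 3 mg/kg i.p. 30 min before, then compound 1 mg/kg i.p. 60 min before test and MK-801 0.1 mg/kg i.p. 30 min before test. PPI measured at prepulses 8-16 dB above 68 dB background. %PPI = (1 − prepulse-pulse/pulse-only)×100, one-way ANOVA.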

Data set [16] is described as follows: Cmax in rat at 60 mg/kg, po by LC-MS/MS analysis. It counts as ADME, organism-based. Also on record: dose 60 mg/kg, route oral. Conditions: in vivo. Put shortly: as §1
In data set [17] the target is T1, Neuronal acetylcholine receptor subunit alpha-7. As to the kind of experiment: Positive allosteric modulation of human alpha7 nAChR expressed in Xenopus laevis oocytes assessed as increase in acetylcholine-induced channel current at 10 uM at -90 mV holding potential preincubated for 2 mins followed by co-application with acetylcholine for 10 secs by two-electrode voltage clamp method relative to control. It counts as cell-based.

The subject of data set [18] is Mus musculus. In words: Anti-schizophrenic activity in C57BL/6J mouse assessed as protection against MK-801-induced auditory gating deficit by measuring prepulse inhibition impairment at 1 mg/kg, ip at 8 to 16 dB prepulse intensity (reference value: 11%). It counts as functional. Also on record: scale not given: the % may be the effect or the level left.
Data set [19] is described as follows: Clearance in rat at 3 mg/kg, iv by LC-MS/MS analysis. Conditions: in vivo. It counts as ADME, organism-based. Put shortly:
as §1

The nature of data set [20]: Plasma concentration in C57BL/6J mouse at 1 mg/kg, ip after 0.5 hrs by LC-MS/MS analysis. It counts as ADME, organism-based. The method, boiled down: as §2

T1 sequence (P36544 whole entry): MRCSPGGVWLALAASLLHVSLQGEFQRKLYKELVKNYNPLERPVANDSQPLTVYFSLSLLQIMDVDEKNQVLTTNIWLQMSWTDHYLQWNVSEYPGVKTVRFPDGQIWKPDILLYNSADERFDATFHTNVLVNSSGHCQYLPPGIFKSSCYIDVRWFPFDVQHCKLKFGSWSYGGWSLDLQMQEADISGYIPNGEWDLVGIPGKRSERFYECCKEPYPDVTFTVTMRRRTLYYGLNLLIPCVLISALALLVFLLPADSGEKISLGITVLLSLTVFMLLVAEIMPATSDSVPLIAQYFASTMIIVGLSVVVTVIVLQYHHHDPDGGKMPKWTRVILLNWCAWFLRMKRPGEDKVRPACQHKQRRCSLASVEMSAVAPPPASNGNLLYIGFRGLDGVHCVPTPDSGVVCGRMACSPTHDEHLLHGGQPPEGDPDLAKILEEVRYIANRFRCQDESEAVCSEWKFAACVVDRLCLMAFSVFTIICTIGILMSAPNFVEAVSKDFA

`Cc1cccc(Cl)c1-n1cnc2nc(SCc3ccccc3)sc2c1=O`: the outcome in [1], in data set [3], in data set [8] and in [10] was inactive. In addition, the Activity result in data set [2] is “Dose-dependent effect”; in [15], 14%; in data set [18] it was 28%. For the same compound, in [4], the Vd turned out to be 0.069 L/kg. Also, the concentration at 2 h in [5] was 26.3 ng/g; in data set [14], 9.8 ng/mL. In data set [6], the Vd/F was 0.6 L/kg. Also, the Kp at 0.5 h in data set [7] is 2.5. In data set [9], this compound gave a half-life of 10.8 h. In data set [11], this compound came in with an AUC(0-t) of 600 ng·h/mL. Further, in [12], the concentration at 8 h came out at 3.7 ng/g. Further, the Tmax in data set [13] stood at 1.3 h. In [16], this compound displayed a Cmax of 200 ng/mL. Moreover, in [17], the %max came to 1630%. Besides, in [19], the clearance was determined as 5 mL/h/kg. This compound returned a concentration at 0.5 h in [20] of 34.3 ng/mL.

For the origin of these results see ChEMBL document CHEMBL4308829, “Design and Synthesis of Novel Positive Allosteric Modulators of α7 Nicotinic Acetylcholine Receptors with the Ability To Rescue Auditory Gating Deficit in Mice” (J Med Chem, 2018).
